# Experimental data of several laboratories.
# Protocols differ between the studies behind these lines.
# Target: NUAK family SNF1-like kinase 2 (NUAK2, Homo sapiens, UniProt Q9H093)
# Residues used in one study (Q9H093 1-628): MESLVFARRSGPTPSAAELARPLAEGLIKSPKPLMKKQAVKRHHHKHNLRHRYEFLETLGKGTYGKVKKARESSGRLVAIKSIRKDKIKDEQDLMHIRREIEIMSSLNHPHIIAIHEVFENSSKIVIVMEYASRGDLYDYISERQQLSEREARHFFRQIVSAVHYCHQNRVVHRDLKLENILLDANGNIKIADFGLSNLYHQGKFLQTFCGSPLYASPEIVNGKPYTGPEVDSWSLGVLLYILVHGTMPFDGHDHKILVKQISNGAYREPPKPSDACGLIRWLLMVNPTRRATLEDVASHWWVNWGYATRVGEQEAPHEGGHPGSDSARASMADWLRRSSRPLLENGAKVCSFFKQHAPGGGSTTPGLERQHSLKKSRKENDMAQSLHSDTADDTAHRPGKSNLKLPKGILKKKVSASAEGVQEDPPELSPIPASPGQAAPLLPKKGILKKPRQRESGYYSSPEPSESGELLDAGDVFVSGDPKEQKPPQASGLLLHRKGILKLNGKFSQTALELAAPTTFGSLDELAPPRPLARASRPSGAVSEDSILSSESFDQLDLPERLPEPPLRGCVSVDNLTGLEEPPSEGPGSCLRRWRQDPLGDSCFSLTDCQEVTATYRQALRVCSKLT
SMILES,test,conditions,measurement,value
COc1cc(-c2cn(C3CCc4c(F)cccc4N(CC(F)(F)F)C3=O)nn2)ccc1-n1cnc(C)c1 (centres unmarked),"cell-free assay, competition with immobilised ligand",1 µM,remaining binding,100%
CC/C(=N\NC(=O)NCc1cccc(O)c1)c1ccc(O)c(C)c1O,"enzyme activity, inhibitor",0.1 µM,inhibition,12.5%
COc1cc(Cl)c(C(=O)N[C@@H](CN[C@H]2CC[C@@H](N)CC2)Cc2ccc(C#N)cc2)cc1-c1ccc(CN[C@H](C)c2ccc(C)cc2)o1,"enzyme activity, inhibitor",1 µM,remaining activity,93%
Nc1ncnc2occ(-c3ccc(NC(=O)Nc4cc(C(F)(F)F)ccc4F)cc3)c12,"cell-free assay, inhibitor",20 µM,remaining signal,30%
O=C(O)c1cc(-c2ccc(C3CCNCC3)cc2)c2ccc(-c3ccc(C(F)(F)F)cc3)cc2c1,"cell-free assay, competition with immobilised ligand",1 µM,remaining binding,100%
O=C(Nc1cnn(-c2csc(C(=O)NC3COC3)c2)c1)Nc1ccccc1Cl,"enzyme activity, inhibitor",5 µM,remaining activity,99.8%
Cc1ccc(C(=O)Nc2ccc(CN3CCN(C)CC3)c(C(F)(F)F)c2)cc1C#Cc1cnc2cccnn12,"enzyme activity, inhibitor",23.5 nM,remaining activity,84%
CN1CC(Oc2cnc(C#N)cc2-c2ccn3nc(NC(=O)C4CC4)cc3c2)C1,"enzyme activity, inhibitor",1 µM,inhibition,-8%
N#CCCc1ccc2c(c1)-c1[nH]c3ccc([N+](=O)[O-])cc3c1CC(=O)N2,cell-free assay,0.5 µM,remaining signal,67.6%
CN(c1ccnc(CNc2nc(Nc3ccc4c(c3)CC(=O)N4)ncc2C(F)(F)F)n1)S(C)(=O)=O,"cell-free assay, competition with immobilised ligand",1 µM,remaining binding,7.6%
CC(C)(C)c1nc2c(s1)c1nc(N)ncc1c1ccc(NS(=O)(=O)c3c(F)cccc3F)c(F)c12,"enzyme activity, inhibitor, radiometric",1 µM,remaining activity,81%
COc1ccc2c(O[C@@H]3C[C@H]4C(=O)N[C@]5(C(=O)O)CC5/C=C\CCCCC[C@H](NC(=O)OC5CCCC5)C(=O)N4C3)cc(-c3csc(NC(=O)C(C)C)n3)nc2c1C (some centres unmarked),"cell-free assay, competition with immobilised ligand",1 µM,remaining binding,91%
O=C(Nc1cnn(-c2csc(C(=O)NC3COC3)c2)c1)Nc1c(F)cccc1Cl,"enzyme activity, inhibitor",5 µM,remaining activity,97.8%
C#Cc1cccc(Nc2ncnc3cc(OCCOC)c(OCCOC)cc23)c1,cell-free assay,0.5 µM,remaining signal,95.3%
CC(C)(C)c1nc(-c2cccc(NS(=O)(=O)c3c(F)cccc3F)c2F)c(-c2ccnc(N)n2)s1,"enzyme activity, inhibitor, radiometric",1 µM,remaining activity,90%
O=C1Nc2ccc(Cl)cc2C1=Cc1cc(Cl)c(O)c(Cl)c1,cell-free assay,0.5 µM,remaining signal,78.7%
CC(C)(O)[C@H]1CC[C@H](Nc2ccc3ncc(-c4cccc(C(F)(F)F)c4)n3n2)CC1,"enzyme activity, inhibitor",1 µM,remaining activity,84.9%
